In data set [1] the test system is Swiss mice. Nature of the data set: Food intake over 24 h in Swiss mice. To be noted: 30 min before dark onset; for Effect on total food consumption: 20 mg-kg−1 i.p. It is filed as in vivo, mouse. Summed up:
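Male Swiss mice were dosed i.p. with test compound (5 or 20 mg-kg−1) or vehicle 30 min before dark onset. Cumulative food intake was monitored for 24 h. n = 12 per group. Data were analysed by 2-way repeated-measures ANOVA with Bonferroni post hoc test. Error bars are SEM.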

Data set [2] relates to mice. Nature of the data set: Motor activity in mice. It is filed as in vivo, mouse. The conditions noted are these: 20 mg-kg−1 i.p.; data not shown.
The target in data set [3] is CB1 receptors (Rattus norvegicus, UniProt P20272). Nature of the data set: GTPγS binding in rat cerebellar membrane preparations. It is filed as biochemical. The conditions noted are these: absence of WIN55,212-2; 100 nM–10 μM; data not shown.
The subject of data set [4] is Swiss mice. Nature of the data set: Formalin plantar test with. It is filed as in vivo, mouse. The conditions noted are these: for Effect on analgesic effects of methanandamide in formalin test: 30 min before intraplantar formalin with mAEA 50 μg. Summed up: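 Swiss mice were pretreated i.p. with vehicle, test compound (20 mg-kg−1) or CB1 antagonist (2 mg-kg−1). Intraplantar formalin followed 30 min later, with or without co-injected (R)-methanandamide (50 μg). Nociception was scored in the first phase (0–15 min) and second phase (15–45 min). n = 8–13. Analysis was repeated-measures ANOVA with Bonferroni tests. Error bars are SEM.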

For data set [5], the system named is mice. In words: WIN55,212-2-induced catalepsy, ring catalepsy test. It is filed as in vivo, mouse. To be noted: for Effect on WIN55,212-2-induced catalepsy: 30 min prior to WIN55,212-2 5 mg-kg−1. The gist of the method:
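Mice were pretreated i.p. with vehicle, test compound (20 mg-kg−1) or CB1 antagonist (5 mg-kg−1). After 30 min they received vehicle or WIN55,212-2 (5 mg-kg−1, i.p.). Cataleptic behaviour was scored 30 min after the WIN55,212-2 injection. n = 6. Analysis was ANOVA with Bonferroni post hoc tests. Error bars are SEM.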

A short description of data set [6]: Drug levels in plasma and tissues after systemic administration. It is filed as in vivo, mouse.
Data set [7] deals with ob/ob mice. In words: Food intake and body-weight gain in ob/ob mice, daily treatment for 2 weeks. The conditions noted are these: 20 mg-kg−1 i.p. once daily for 2 weeks. It is filed as in vivo, mouse. Summed up:
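Genetically obese ob/ob mice received test compound (20 mg-kg−1, i.p.) or vehicle once daily for 2 weeks. Food intake was recorded, and body weight was expressed as % change from day 0. n = 8 per group. Analysis was 2-way repeated-measures ANOVA with Bonferroni post hoc test. Error bars are SEM.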

Data set [8] relates to mouse CB2 receptors. Nature of the data set: cAMP accumulation in Hek-293 cells stably expressing mouse CB2 receptors. It is filed as cell-based. To be noted: isoproterenol 10 μM alone; basal 18 ± 2.4; n = 4.
Data set [9] deals with Swiss mice. Nature of the data set: WIN55,212-2-induced hypothermia. It is filed as in vivo, mouse. Summed up: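 Swiss mice received a first i.p. injection of vehicle, test compound (20 mg-kg−1) or CB1 antagonist (2 mg-kg−1). A second injection of WIN55,212-2 (3 mg-kg−1, i.p.) followed 30 min later. Body temperature was read 30 min after WIN55,212-2. n = 5. Analysis was ANOVA with Bonferroni post hoc tests. Error bars are SEM.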

Molecules are shown by their SMILES.

Sequence of CB1 receptors (P20272 whole entry): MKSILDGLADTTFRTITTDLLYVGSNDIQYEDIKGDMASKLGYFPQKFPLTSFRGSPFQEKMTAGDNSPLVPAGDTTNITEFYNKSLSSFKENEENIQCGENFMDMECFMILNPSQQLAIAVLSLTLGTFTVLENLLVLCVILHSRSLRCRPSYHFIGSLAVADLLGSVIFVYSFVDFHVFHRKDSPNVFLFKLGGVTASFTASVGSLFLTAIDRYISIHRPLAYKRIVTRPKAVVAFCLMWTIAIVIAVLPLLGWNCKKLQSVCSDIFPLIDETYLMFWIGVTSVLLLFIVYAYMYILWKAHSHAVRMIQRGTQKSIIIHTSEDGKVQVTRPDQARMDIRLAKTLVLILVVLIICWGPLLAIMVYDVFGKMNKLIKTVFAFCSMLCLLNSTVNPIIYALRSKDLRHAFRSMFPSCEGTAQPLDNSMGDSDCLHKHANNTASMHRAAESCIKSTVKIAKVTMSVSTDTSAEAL

`Cc1c(C(=O)c2ccccc2)c(N)c(-c2ccccc2)n1Cc1ccc(Cl)cc1` [URB447, [4-amino-1-(4-chlorobenzyl)-2-methyl-5-phenyl-1H-pyrrol-3-yl](phenyl)methanone]: the “Effect on food intake” value in [1] (5 mg-kg−1 i.p.) is reported as “no effect”. In addition, in data set [1], the “Effect on total food consumption” value is given as “drastically reduced”. Moreover, the “Effect on motor activity” value in data set [2] is “did not alter”. In data set [3], the “Inhibition of basal GTPγS binding” value is reported as “failed to inhibit”. The “Effect on analgesic effects of methanandamide in formalin test” value in data set [4] (20 mg-kg−1 i.p.) is “completely blocked”. For the same compound, the “Effect on WIN55,212-2-induced catalepsy” value in [5] (20 mg-kg−1 i.p.) is “unaffected”. Moreover, in data set [6] (20 mg-kg−1 i.p.), the “Liver Cmax” value stood at 4.3 ± 0.7 nmol/g, the “Time of maximal tissue levels in liver” value is given as 15 min and the “Time of maximal tissue levels in white adipose fat” value was 15 min. In data set [6] (mouse, plasma, ip, 20 mg), the highest level (Cmax) was 596 ± 117 nM and the Tmax was 30 min. In data set [7], the “Amount of food consumed throughout the treatment period” value is recorded as “significant reduction” and the Body-weight gain entry is “significant attenuation”.

`CC(C)NCC(O)c1ccc(O)c(O)c1` (stereo not drawn) [isoproterenol] gave a cAMP levels in [8] of 56.2 ± 6 pmol/well.

Take `Cc1c(C(=O)NN2CCCCC2)nn(-c2ccc(Cl)cc2Cl)c1-c1ccc(Cl)cc1` [rimonabant]: the “Effect on total food consumption” value in data set [1] is recorded as “mimicked”. Moreover, the “Effect on WIN55,212-2-induced hypothermia” value in data set [9] (2 mg-kg−1 i.p., 30 min pretreatment, WIN55,212-2 3 mg-kg−1 i.p.) is reported as “attenuated”. Also, the “Effect on analgesic effects of methanandamide in formalin test” value in data set [4] (2 mg-kg−1 i.p.) is recorded as “completely blocked”. Further, the “Effect on WIN55,212-2-induced catalepsy” value in data set [5] (5 mg-kg−1 i.p.) was “reversed”.

With `CCCCC/C=C\C/C=C\C/C=C\C/C=C\CCCC(=O)N[C@H](C)CO` [(R)-methanandamide], the “Effect on nocifensive behavior in the formalin plantar test” value in data set [4] (mAEA 50 μg co-injected with formalin) is given as “inhibits”.

For the compound `Cc1c(C(=O)c2cccc3ccccc23)c2cccc3c2n1[C@H](CN1CCOCC1)CO3` [WIN55,212-2], the Body temperature effect entry in [9] (3 mg-kg−1 i.p., 30 min after administration) was “maximal hypothermia”. Further, the “Time spent cataleptic in the ring catalepsy test” value in data set [5] (5 mg-kg−1, scored 30 min later) was “significant increase”.

Source of the values: publication PMC3690177 (Bioorganic & medicinal chemistry letters, 2008).
